What was measured:
[1] = system: HepG2; test: Cytotoxicity against human HepG2 cells after 72 hrs by MTT assay; type: functional, cell-based; conditions: HepG2, 72 h
Method in brief: (§1)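 Cells grown in RPMI-1640 with 10% heat-inactivated bovine serum, L-glutamine, penicillin/streptomycin and 10 mM HEPES pH 7.4, at 37 °C, 5% CO2. Seeded, allowed to adhere 24 h, then exposed at 0.01–100 µg/mL (tenfold steps) for 72 h, triplicate wells. MTT 4 h, SDS–isobutanol–HCl solubilization 12–20 h. OD 570 nm versus DMSO controls. IC50 by LOGIT.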

[2] = system: K562; test: Cytotoxicity against human K562 cells after 72 hrs by MTT assay; type: functional, cell-based; conditions: K562, 72 h; method in brief: as §1

| Compound | IC50 [1] | IC50 [2] |
| --- | --- | --- |
| C=C1C2CC[C@@H]3[C@]4(CC[C@]5(C)[C@@H](C(C)=O)[C@H](O)C[C@@]35C)C[C@]24CC[C@@H]1NC (stereo partly specified) [CYCLOMICROBUXININE] | > 100 µM | > 100 µM |
| COc1ccc(/C=C/C(=O)N[C@H]2CC[C@]34C[C@]35CC[C@]3(C)[C@@H]([C@H](C)N(C)C)[C@H](O)C[C@@]3(C)[C@@H]5CCC4[C@]2(C)CO)cc1O (stereo partly specified) [BUXMICROPHYLLINE G] | 0.89 µM | 4.44 µM |
| C[C@@H]([C@H]1[C@H](OC(=O)c2ccccc2)C[C@@]2(C)[C@@H]3CCC4[C@@]5(CC[C@H](NC(=O)c6ccccc6)[C@@]4(C)CO)C[C@@]35CC[C@]12C)N(C)C (stereo partly specified) [BUXMICROPHYLLINE E] | 39.7 µM | > 100 µM |
| CC(C)C(=O)N[C@H]1CC[C@]23C[C@]24CC[C@]2(C)[C@@H]([C@H](C)N(C)C)[C@H](OC(=O)c5ccccc5)C[C@@]2(C)[C@@H]4C=CC3[C@]1(C)CO (stereo partly specified) [BUXMICROPHYLLINE F] | 20.1 µM | 2.95 µM |
| C/C=C1\C(=O)C[C@@]2(C)[C@@H]3CCC4C(C)(C)[C@@H](NC)CC[C@@]45C[C@@]35CC[C@]12C (stereo partly specified) [Z-buxenone] | 14.9 µM | 5.61 µM |
| C=C1C2CC[C@@H]3[C@]4(CC[C@]5(C)/C(=C\C)C(=O)C[C@@]35C)C[C@]24CC[C@@H]1NC (stereo partly specified) [BIXMICROPHYLLINE B] | 0.78 µM | 0.37 µM |
| C=C1C2CC[C@@H]3[C@]4(CC[C@]5(C)[C@@H](C(C)=O)[C@H](O)C[C@@]35C)C[C@]24CC[C@@H]1N(C)C (stereo partly specified) [BUXIPPINE K] | 57.1 µM | 35.3 µM |
| C/C=C1/C(=O)C[C@@]2(C)[C@@H]3CCC4C(C)(C)[C@@H](NC)CC[C@@]45C[C@@]35CC[C@]12C (stereo partly specified) | > 100 µM | 1.7 µM |
